In the library only some 2.3% were active in any assay of this set; here they are far more common.
Calb FLC – affects C. albicans growth with fluconazole. AID 1979. growth inhibition, % (concentration not given with the values). C. albicans CaCi-2 (fluconazole-resistant clinical isolate) + fluconazole, Alamar Blue growth, 48 h. actives 0.57% (n = 300,000);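 active means growth inhibition above about 58% in most replicates, limit read from the data, passing the limit was not always enough; inconclusive means exactly half the replicates above a set limit; inactive means most replicates below a set limit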;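 further: all wells also contain fluconazole at 8 µg/ml as a sub-toxic cotreatment; 0% = median of DMSO wells and 100% = median of geldanamycin control wells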
ASAP1 GAP inh – ASAP1 ArfGAP inhibition; ASAP1-stimulated ARF1 GTP hydrolysis, GDP FP detection; actives 0.19% (n = 360,000); AID 624377; inhibition, % at 16.5 µM; in the data active means inhibition above about 25%;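 further: 0% = vehicle with enzyme and substrate and 100% = no enzyme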
Target sequence (Q9ULH1 325-724 limits assumed): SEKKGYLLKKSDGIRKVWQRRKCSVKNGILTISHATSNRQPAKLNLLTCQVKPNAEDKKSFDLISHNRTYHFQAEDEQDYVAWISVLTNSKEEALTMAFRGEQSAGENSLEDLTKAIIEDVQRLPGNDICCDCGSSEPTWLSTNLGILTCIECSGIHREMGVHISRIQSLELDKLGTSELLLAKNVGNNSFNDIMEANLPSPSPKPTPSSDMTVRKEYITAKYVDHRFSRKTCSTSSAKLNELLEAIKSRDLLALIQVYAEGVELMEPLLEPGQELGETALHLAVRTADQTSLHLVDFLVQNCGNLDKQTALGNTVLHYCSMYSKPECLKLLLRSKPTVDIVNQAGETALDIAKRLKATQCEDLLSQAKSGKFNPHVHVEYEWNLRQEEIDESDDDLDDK
SKKanGAS inh – inhibitors of SKKanGAS S. pyogenes growth in kanamycin (SK-promoter or general growth effect) | BacTiter-Glo, 6 h | actives 1.3% (n = 300,000) | inhibition, % at 7.5 µM;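 active means mean replicate score, as percent of positive control median, at least 50; inconclusive means mean below 50 but one replicate at or above 50; inactive means mean and every replicate below 50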;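 further: strain carries kanamycin resistance gene driven by streptokinase promoter and grows in 40 µg/ml kanamycin; loss of luminescence reflects streptokinase promoter inhibition or plain growth inhibition; 0% = median of DMSO wells and 100% = positive control at its reference dose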
ARFGAP1 inh – inhibitors of rat ARFGAP1. Q62848. Arfgap1-stimulated ARF1 GTP hydrolysis, GDP FP detection. inhibition, % at 16.5 µM. actives 0.26% (n = 360,000);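 active means inhibition above a per-plate limit, mean inhibition of low control wells plus 3 SD, cut at about 25% in these data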;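 further: 0% = DMSO wells with enzyme and 100% = wells lacking Arfgap1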
Target sequence (Q62848 1-136 limits assumed): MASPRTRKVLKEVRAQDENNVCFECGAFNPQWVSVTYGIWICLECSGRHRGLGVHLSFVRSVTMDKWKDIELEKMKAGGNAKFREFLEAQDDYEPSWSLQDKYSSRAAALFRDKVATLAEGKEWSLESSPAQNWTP
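Repeats: one replicate per compound; assay system: rat Arfgap1 catalytic domain, aa 1-136; times: enzyme reaction 120 min at 25 °C after 20 min preincubation; detection: FP of antibody-bound GDP Alexa 633 tracer, ex 620/em 688 nm; benchmarks: high control wells lacking Arfgap1, low control full reaction with DMSO; reagent: human ARF1(Δ1-17)-GTP substrate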
sPLA2-III inh – Inhibits HGIII-sPLA2 liposome hydrolysis, primary screen; Q9NZ20; QFRET BODIPY PC-A2 liposome hydrolysis, fluorescence; inhibition, % at 12.2 µM; actives 0.56% (n = 370,000); AID 743126;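 active means inhibition above mean plus 3 SD of compounds lying within the high and low control bounds, cut at about 19% in these data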;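 further: 0% = median of test compound wells and 100% = no enzyme DMSO wells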
Numbers without * were called inactive.

`CCCSc1nnc(-c2ccco2)n1C` gave sPLA2-III inh 1.
COC(=O)[C@]12C[C@H](CC(=O)NCCC(C)C)C(=O)N(Cc3ccco3)C1=C[C@H](C(C)C)O[C@@H]2C1CC1 was read as sPLA2-III inh -7.
`O=C(COC(=O)CCC1CCCC1)Nc1ccccc1Sc1ccccc1` gave Calb FLC 4, ASAP1 GAP inh -4, SKKanGAS inh 80*, ARFGAP1 inh 1 and sPLA2-III inh 3.
For Cc1ccc(O)c(C2=NNC(c3ccc(Cl)cc3)C2)c1 (centres undefined) the results were Calb FLC 78*, ASAP1 GAP inh 1, SKKanGAS inh 57*, ARFGAP1 inh 6 and sPLA2-III inh 2.
For CCn1cc(C(=O)O)c(=O)c2cc(F)c(N3CCN(S(=O)(=O)c4ccc5c(c4)OCCO5)CC3)cc21 the results were Calb FLC -9, ASAP1 GAP inh -21, SKKanGAS inh 60*, ARFGAP1 inh 5 and sPLA2-III inh 7.
For CCCCOCCCNC(=O)C[C@@H]1C(=O)N(Cc2ccc(OC)cc2)C2=CCN(C(=O)OC(C)(C)C)C[C@]21C(=O)OCC the results were sPLA2-III inh -2.
CCOC(=O)C[C@@H]1OC[C@H](C)N1S(=O)(=O)c1ccc(C)cc1 was read as ASAP1 GAP inh 0, ARFGAP1 inh 6 and sPLA2-III inh 9.
Screening CCc1cc(-c2nc(N)ncc2-c2ccc(Br)cc2)c(O)cc1OC returned Calb FLC 8, ASAP1 GAP inh 1, SKKanGAS inh 64*, ARFGAP1 inh -4 and sPLA2-III inh -3.
`Cc1nc2ccccn2c1C(=O)N/N=C/c1ccc([N+](=O)[O-])o1` gave Calb FLC 100*, ASAP1 GAP inh 3, ARFGAP1 inh 11 and sPLA2-III inh 1.
Clc1cc(-c2ccccc2)nc(-c2ccccc2)n1 was read as Calb FLC 1, ASAP1 GAP inh 4, SKKanGAS inh 27, ARFGAP1 inh 8 and sPLA2-III inh 6.
`O=C(Nc1ccc(Oc2ccccc2)cc1)C1CCN(c2nnc(-n3cccc3)s2)CC1` gave sPLA2-III inh 8.
Screening CC(C)C[C@H](NC(=O)c1[nH]cnc1C(=O)N[C@@H](Cc1ccccc1)C(=O)OC(C)(C)C)C(=O)OC(C)(C)C returned Calb FLC 0, ASAP1 GAP inh -2, SKKanGAS inh 83*, ARFGAP1 inh 8 and sPLA2-III inh -12.
Screening Cc1noc(/C=C/c2ccccn2)c1[N+](=O)[O-] returned Calb FLC 85*, ASAP1 GAP inh 4, SKKanGAS inh -2, ARFGAP1 inh 5 and sPLA2-III inh 13.
COc1cccc2c1C(=O)c1c(O)c3c(c(O)c1C2=O)C[C@](O)(C(C)=O)C[C@H]3O[C@@H]1C[C@@H](N)[C@@H](O)[C@@H](C)O1 was read as Calb FLC -33, ASAP1 GAP inh 5, SKKanGAS inh 102*, ARFGAP1 inh 4 and sPLA2-III inh -133.
`Cc1nn(-c2ccccc2)c(Cl)c1C1C(C#N)=C(N)OC2=C1C(=O)CC(C)(C)C2` (centres undefined) gave Calb FLC -22, ASAP1 GAP inh 5, SKKanGAS inh 85*, ARFGAP1 inh 4 and sPLA2-III inh -4.
Screening CN=C(Nc1cc(Cl)ccc1Cl)SC1CC(=O)N(c2ccc(C(=O)OC)cc2)C1=O (centres undefined) returned Calb FLC 3, ASAP1 GAP inh 5, SKKanGAS inh 52*, ARFGAP1 inh 17 and sPLA2-III inh -17.
Screening O=C(CCS(=O)(=O)c1ccccc1)Nc1ncc([N+](=O)[O-])s1 returned Calb FLC 99*, ASAP1 GAP inh -14, SKKanGAS inh -4, ARFGAP1 inh -14 and sPLA2-III inh -2.
Screening Cn1c(N/N=C/c2c[nH]c3ccccc23)nc2ccccc21 returned Calb FLC 84*, ASAP1 GAP inh 16, SKKanGAS inh 29, ARFGAP1 inh 18 and sPLA2-III inh 18.
CC(C)OP(=O)(c1ccc(N(C)C)cc1)C(O)c1ccccc1 (centres undefined) was read as Calb FLC 98*, ASAP1 GAP inh -7, SKKanGAS inh -5, ARFGAP1 inh 0 and sPLA2-III inh 0.
Cc1cccc(NC(=O)CSc2ncnc3sc4c(c23)CCCC4)c1 was read as sPLA2-III inh -3.
Cc1ccc(CN2CCCCC(NC(=O)c3c(F)cccc3F)C2=O)cc1 (centres undefined) was read as sPLA2-III inh 0.
For CC(=O)OCC1=C(C(=O)O)N2C(=O)[C@@H](NC(=O)CSc3ccncc3)[C@H]2SC1 the results were ASAP1 GAP inh 1, ARFGAP1 inh -3 and sPLA2-III inh 11.
For COc1ccc(-c2cc(C3CCN(CC(O)C(F)(F)F)CC3)[nH]n2)cc1 (centres undefined) the results were Calb FLC -12, ASAP1 GAP inh 0, SKKanGAS inh 0, ARFGAP1 inh 6 and sPLA2-III inh -19.
Cc1csc(NC(=O)c2ccc(COc3ccc(Cl)c(Cl)c3)o2)n1 was read as sPLA2-III inh -1.
`CCN1CCN(C(=O)N[C@@H](C(=O)N[C@@H]2C(=O)N3[C@@H]2SC(C)(C)[C@@H]3C(=O)O)c2ccccc2)C(=O)C1=O` gave SKKanGAS inh 103*.
For O=C(OC12CCCN(C1)/C(=C/c1cccnc1)C2)c1ccccc1 (centres undefined) the results were sPLA2-III inh -1.
For CCOC(=O)c1sc(N2C(=O)C(O)=C(C(=O)c3ccco3)C2c2cccc([N+](=O)[O-])c2)nc1C (centres undefined) the results were Calb FLC 29, ASAP1 GAP inh -4, SKKanGAS inh 65*, ARFGAP1 inh -8 and sPLA2-III inh -5.
COc1cccc(NC(=O)C2CCCN2C(=O)Nc2ccc(Cl)cc2)c1 (centres undefined) was read as sPLA2-III inh 3.
Cn1c(=O)oc2cc(S(=O)(=O)N3CCN(c4cccc(C(F)(F)F)c4)CC3)ccc21 was read as sPLA2-III inh 3.
`CC1CCCN(S(=O)(=O)c2ccc3c(c2)OCCO3)C1` (centres undefined) gave ASAP1 GAP inh 3, ARFGAP1 inh 5 and sPLA2-III inh 5.
`O=C(O)CSc1cccc[n+]1[O-]` gave Calb FLC -12, ASAP1 GAP inh 3, SKKanGAS inh 5, ARFGAP1 inh 4 and sPLA2-III inh 8.
Cc1ccc(F)c([C@H]2C3C=CCC(c4ccccc4)C3C(=O)N2Cc2ccccc2)c1 (some centres undefined) was read as Calb FLC -6, ASAP1 GAP inh 4, SKKanGAS inh 50*, ARFGAP1 inh 10 and sPLA2-III inh 0.
Screening c1ccc2sc(SCSc3nc4ccccc4s3)nc2c1 returned Calb FLC 1, ASAP1 GAP inh 2, SKKanGAS inh 54*, ARFGAP1 inh 3 and sPLA2-III inh 3.
Cc1cccc2nc(COc3ccc4ccccc4c3Br)cn12 was read as Calb FLC -8, ASAP1 GAP inh 21, SKKanGAS inh 64*, ARFGAP1 inh 8 and sPLA2-III inh -13.
